Reference: ChEMBL document CHEMBL4038338 (J Med Chem, 2017)
Calls of active or inactive are those of the source. The rule behind the calls is not given here.

Legend:
[1] = target: T1, Calpain-1 catalytic subunit (Homo sapiens) (UniProt P07384); assay: Inhibition of human erythrocytes calpain-1 using Suc-Leu-Tyr-AMC as substrate in presence of up to 10 mM glutathione by kinetic fluorescence assay
T1 sequence (whole entry): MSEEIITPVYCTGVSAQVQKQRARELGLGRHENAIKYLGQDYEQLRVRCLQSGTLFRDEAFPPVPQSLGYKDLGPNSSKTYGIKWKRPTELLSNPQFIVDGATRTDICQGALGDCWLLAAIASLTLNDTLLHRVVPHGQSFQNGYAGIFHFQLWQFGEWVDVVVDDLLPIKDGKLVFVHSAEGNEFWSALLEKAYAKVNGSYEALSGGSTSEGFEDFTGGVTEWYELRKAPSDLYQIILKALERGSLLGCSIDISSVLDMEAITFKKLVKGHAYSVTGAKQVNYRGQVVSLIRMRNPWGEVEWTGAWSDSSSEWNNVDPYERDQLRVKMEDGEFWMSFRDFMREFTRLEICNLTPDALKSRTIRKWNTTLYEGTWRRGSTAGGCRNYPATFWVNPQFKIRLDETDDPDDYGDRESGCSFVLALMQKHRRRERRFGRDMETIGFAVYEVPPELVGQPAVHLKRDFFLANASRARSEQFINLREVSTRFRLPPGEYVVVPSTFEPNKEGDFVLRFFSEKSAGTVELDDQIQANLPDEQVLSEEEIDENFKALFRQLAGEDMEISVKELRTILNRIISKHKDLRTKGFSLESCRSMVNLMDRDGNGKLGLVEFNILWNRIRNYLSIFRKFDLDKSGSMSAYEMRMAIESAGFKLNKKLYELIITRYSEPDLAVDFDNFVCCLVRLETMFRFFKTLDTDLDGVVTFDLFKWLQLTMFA

[2] = target: T2, Calpain-1 catalytic subunit (Homo sapiens, UniProt P07384); assay: Inhibition of human erythrocytes calpain-1 using Suc-Leu-Tyr-AMC as substrate by kinetic fluorescence assay
T2 sequence (P07384 whole entry): T1 sequence (whole entry)

[3] = Selectivity ratio of Ki for human liver cathepsin B to Ki for human erythrocytes calpain-1
[4] = species: Homo sapiens; assay: Selectivity ratio of Ki for recombinant human cathepsin S expressed in Escherichia coli to Ki for human erythrocytes calpain-1
How it was run: (§1)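 Ki ratios from kinetic fluorescence assays. Cathepsins B (0.25 nM), L (1 nM), K (3 nM) and S (0.5 nM) in MES buffer at pH 6.0. All at room temperature; Ki by Cheng-Prusoff.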

[5] = species: Homo sapiens; assay: Selectivity ratio of Ki for recombinant human procathepsin K expressed in Escherichia coli to Ki for human erythrocytes calpain-1; how it was run: as §1
[6] = Selectivity ratio of Ki for human liver cathepsin L to Ki for human erythrocytes calpain-1
[7] = Thiol reactivity using recombinant human full length 13C-labeled La antigen (100 to 324 residues) expressed in Escherichia coli BL21(DE3) by ALARM NMR

Row | Compound | inhibition [1] | Ki ([2]; read-out: Ki) [nM] | Ratio Ki [3] | Ratio Ki [4] | Ratio Ki [5] | Ratio Ki [6] | Thiol reactivity [7] | Ki ([2]; read-out: Ki(app)) [nM]
1 | NC(=O)C(=O)C(Cc1ccccc1)NC(=O)c1cccnc1-n1ccc(-c2ccc(C(F)(F)F)cc2)n1 (configuration not stated) | Active | 72 | 11 | 87 | 22 | 210 | Metabolite not detected | –
2 | NC(=O)C(=O)[C@H](Cc1ccccc1)NC(=O)c1cccnc1-n1ccc(-c2ccccc2)n1 | – | – | – | – | – | – | – | 10
3 | NC(=O)C(=O)C(Cc1ccccc1)NC(=O)c1cccnc1-n1ccc(-c2ccc(Cl)cc2)n1 (configuration not stated) | Active | 88 | 6 | > 300 | 9 | 89 | Metabolite not detected | –
4 | CCCCC(NC(=O)c1cccnc1-n1cc(-c2ccccc2)cn1)C(=O)C(N)=O (configuration not stated) | Active | 20 | <1 | 2 | < 1 | 4 | Metabolite not detected | –
5 | NC(=O)C(=O)C(Cc1ccccc1)NC(=O)c1cccnc1-n1ccc(C2CC2)n1 (configuration not stated) | Active | 94 | 4 | 50 | 7 | 34 | Metabolite not detected | –
6 | NC(=O)C(=O)C(Cc1ccccc1)NC(=O)c1cccnc1-n1ccc(C2CCCCC2)n1 (configuration not stated) | Active | 56 | 9 | 92 | 10 | 33 | Metabolite not detected | –
7 | NC(=O)C(=O)C(Cc1ccccc1)NC(=O)c1cccnc1-n1cc2c(n1)CCCC2 (configuration not stated) | Active | 101 | 2 | 10 | 2 | 45 | Metabolite not detected | –
8 | NC(=O)C(=O)C(Cc1ccccc1)NC(=O)c1cccnc1-c1nc(-c2ccccc2)cs1 (configuration not stated) | Active | 234 | 10 | 105 | 11 | 37 | Metabolite not detected | –
9 | NC(=O)C(=O)C(Cc1ccccc1)NC(=O)c1cccnc1-n1ccc(Cc2ccccc2)n1 (configuration not stated) | Active | 38 | 9 | 75 | 9 | 50 | Metabolite not detected | –
10 | NC(=O)C(=O)C(Cc1ccccc1)NC(=O)c1cccnc1-n1ccc(C2CCOCC2)n1 (configuration not stated) | Active | 48 | 14 | 147 | 13 | 56 | Metabolite not detected | –
11 | NC(=O)C(=O)C(Cc1ccccc1)NC(=O)c1cccnc1-n1cnc(-c2ccccc2)c1 (configuration not stated) | Active | 45 | <1 | 54 | < 1 | 23 | Metabolite not detected | –
12 | NC(=O)C(=O)C(Cc1ccccc1)NC(=O)c1cccnc1-n1ccc(-c2ccc(CN3CCOCC3)cc2)n1 (configuration not stated) | Active | 41 | <1 | 240 | < 1 | 5 | Metabolite not detected | –
13 | CC(C)(C)c1ccn(-c2ncccc2C(=O)NC(Cc2ccccc2)C(=O)C(N)=O)n1 (configuration not stated) | Active | 81 | 16 | 56 | 24 | 10 | Metabolite not detected | –
14 | NC(=O)C(=O)C(Cc1ccccc1)NC(=O)c1ccccc1-c1csc(-c2ccccc2)n1 (configuration not stated) | Active | 82 | 23 | 186 | < 1 | 116 | Metabolite not detected | –
15 | CCCCC(NC(=O)c1cccnc1-c1csc(-c2ccccc2)n1)C(=O)C(N)=O (configuration not stated) | Active | 122 | 2 | 27 | 1 | 13 | Metabolite not detected | –
16 | NC(=O)C(=O)C(Cc1ccccc1)NC(=O)c1cccnc1-c1coc(-c2ccccc2)n1 (configuration not stated) | Active | 177 | 11 | 127 | 20 | 29 | Metabolite not detected | –
17 | NC(=O)C(=O)C(Cc1ccccc1)NC(=O)c1cccnc1-n1cccn1 (configuration not stated) | Active | 164 | 1 | 21 | 3 | 20 | Metabolite not detected | –
18 | CCCCC(NC(=O)c1cccnc1-n1ccc(-c2ccccc2)n1)C(=O)C(N)=O (configuration not stated) | Active | 32 | 1 | 61 | 2 | 25 | Metabolite not detected | –
19 | CCCCC(NC(=O)c1cccnc1-n1cnc(-c2ccccc2)c1)C(=O)C(N)=O (configuration not stated) | Active | 38 | <1 | 22 | < 1 | 22 | Metabolite not detected | –
20 | NC(=O)C(=O)C(Cc1ccccc1)NC(=O)c1cccnc1-n1cc(-c2ccccc2)cn1 (configuration not stated) | Active | 21 | <1 | 14 | 1 | 12 | Metabolite not detected | –
21 | COc1ccc(-c2ccn(-c3ncccc3C(=O)NC(Cc3ccccc3)C(=O)C(N)=O)n2)cc1 (configuration not stated) | Active | 83 | 11 | > 500 | 17 | 81 | Metabolite not detected | –
22 | NC(=O)C(=O)C(Cc1ccccc1)NC(=O)c1cccnc1-c1csc(-c2ccccc2)n1 (configuration not stated) | Active | 38 | 39 | 310 | 11 | 139 | Metabolite not detected | –
23 | CN1CCC(c2ccn(-c3ncccc3C(=O)NC(Cc3ccccc3)C(=O)C(N)=O)n2)CC1 (configuration not stated) | Active | 146 | 2 | 89 | 1 | 2 | Metabolite not detected | –
24 | NC(=O)C(=O)C(Cc1ccccc1)NC(=O)c1ccccc1-n1ccc(-c2ccccc2)n1 (configuration not stated) | Active | 43 | 7 | 82 | 1 | 38 | Metabolite not detected | –
